Measurements from different studies.
Protocols differ between the studies behind these lines.
Target: Insulin-like growth factor 1 receptor (IGF1R, Homo sapiens, UniProt P08069)

Structure (SMILES) | test | conditions | quantity | value
CN1CCN(C(=O)c2ccc(NC(=O)Nc3ccc(N(C)c4ccnc(Nc5ccc(CS(C)(=O)=O)cc5)n4)cc3)cc2)CC1 | binding | 1 µM | remaining binding | 100%
N#Cc1ccc(NC(=O)Nc2ccccc2)cc1 | cell-free assay, competition with immobilised ligand | 25 µM | remaining binding | 100%
C#Cc1cnc(Nc2ccnc(CO)c2)nc1Nc1ccccc1S(C)(=O)=NC#N (stereo not drawn) | cell-free assay | 1 µM | remaining signal | 36%
CC#CC(=O)N1CCC[C@H]1c1nc(-c2ccc(C(=O)Nc3ccccn3)cc2)c2c(N)nccn12 | enzyme activity, inhibitor | 1 µM | inhibition | 3%
CCCCC(=O)Nc1ccc(-c2ccc3ncn(CCC)c(=O)c3c2)cn1 | binding, competition with immobilised ligand | 0.5 µM | remaining binding | 98%
C=CC(=O)N1CCC([C@@H]2CCNc3c(C(N)=O)c(-c4ccc(Oc5ccccc5)cc4)nn32)CC1 | cell-free assay | 1 µM | inhibition | 14%
C1=C/COCc2cc(ccc2OCCN2CCCC2)Nc2nccc(n2)-c2cccc(c2)COC/1 | binding | 0.1 µM | remaining binding | 83%
COc1ccc2oc(-c3ccc4nc(N)oc4c3)c/c(=N\c3ccccc3NC(=O)CCN)c2c1 | binding | 1 µM | remaining binding | 93%
C[C@H]1CC[C@H](n2c3cnccc3c3cnc(Nc4ccc5c(n4)CCN(C(=O)CO)C5)nc32)CC1 | binding | 1 µM | remaining binding | 100%
